# Screening data (PubChem BioAssay)
# Cl transport mod: KCC2 cotransporter modulators, thallium flux, primary screen, cell-based, HEK293 KCC2, FluoZin-2 fluorescence, MLSMR; Solute carrier family 12 member 5 (Homo sapiens), Q9H2X9; actives 2.2% (n = 190,000); KCC2 cells, thallium flux FluoZin-2 fluorescence; AID 1456, 2008; B-score of Tl+ flux slope (higher = more flux/activation; lower = inhibition) at 10 µM;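 active = thallium flux slope and its plate-corrected score both differing from the plate sample mean at a set confidence after two filtering rounds, in either direction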;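 note: slope of fluorescence scaled to starting intensity during 10 to 20 s after thallium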
# ROMK mod: ROMK potassium channel modulators, primary screen, cell-based, thallium flux, MLSMR library; B-score at 10 µM; actives 2% (n = 130,000); AID 1918, 2009; ATP-sensitive inward rectifier potassium channel 1 (Homo sapiens), P48048; Tet-inducible ROMK, thallium flux fluorescence; actives lie on both sides;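 active = signal ratio slope over the read window, or its plate-corrected B-score, at least 3 SD from the plate mean, either direction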;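 note: B-score of the F/F0 ratio slope over 7 to 12 s after thallium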
# Rad51 HR inh: human RAD51 strand exchange inhibitors, primary screen, biochemical, fluorescence; DNA repair protein RAD51 homolog 1 (Homo sapiens), Q06609; hRad51 DNA strand exchange, fluorescence dequenching; inhibition, % at 10 µM; actives 0.085% (n = 200,000); AID 1385, 2008;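 active = inhibition above 40% at the single screening dose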;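 note: 0% = DMSO control wells and 100% = blanks with heterologous ssDNA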
#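 material = hRad51 filaments on single-stranded DNA | timing = filaments 15 min 37 °C, then compound 30 min | signal = FRET fluorescence dequenching, excitation 485 nm, emission 520 nm | benchmarks = control wells and blank wells on each plate | evaluation = percent inhibition relative to plate controls and blanks | compound = 10 µM final, single point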
# PKD1 kinase inh: inhibitors of human PKD1 kinase, biochemical, fluorescence polarization. actives 0.056% (n = 200,000). inhibition, % (test concentration not listed). PKD1 kinase fluorescence polarization assay; in the data active = inhibition above about 50%
# The depositor's hits bear a star; i = inactive; . = no result given. This is a sample that favours compounds with a hit; in the whole collection about 3% have one here.
SMILES,Cl transport mod,ROMK mod,Rad51 HR inh,PKD1 kinase inh
CC1(C)CC(=O)C2=C(C1)OC1=C(C(=O)CC(C)(C)C1)C2c1ccc(O)cc1O,.,-8*,-10,-3
O=C(c1ccccc1F)N(Cc1nc2ccccc2c(=O)[nH]1)C1CCCC1,.,-0.33,-3,0
CCc1ccc(Nc2nnc(SCC(=O)Nc3ccc(C(=O)O)cc3)s2)cc1,-0.17,.,3,.
CC(NC(=O)CNC(=O)C(Cc1ccccc1)NC(=O)OCc1ccccc1)C(N)=O (stereo not drawn),.,-0.082,0,-3
Cc1cc(Nc2ccccc2)nn1C(=O)c1ccccc1,-0.037,.,2,2
C#CCN(Cc1ccco1)C(=O)c1cc(COc2ccc(F)cc2Cl)on1,-1.6,.,4,3
CCn1c(CNc2ccc(Cl)cc2)nnc1SCC(=O)OC1CCCCC1,-0.073,-4.2*,0,-6
Cc1[nH]n(-c2ccc(Cl)cc2)c(=O)c1/C=N/c1nnc(-c2ccccc2)s1,45*,1.1,-62,-3
CN(C)c1ccc(/C=C/c2ccc3ccccc3[n+]2C)cc1,-1,.,12,-3
CN(C(=O)c1cc(-n2cnnc2)ccc1Cl)c1ccccc1,1,.,.,6
Cc1cc(C)nc(CCNC(=O)c2cc(COc3c(F)cccc3F)on2)n1,.,0.94,.,2
COc1ccc(NC(=S)N/N=C/c2cccn2Cc2ccc(F)cc2Cl)cc1,3.8*,1.3*,-24,-2
CCC(=O)Nc1nc(=S)ss1,.,1.4,62*,3
Fc1ccc(/C=N/NC(=S)Nc2ccc(Cl)cc2)cc1F,8.6*,.,1,-3
CC(C)(C)NC(=O)C(c1ccncc1)N(C(=O)Cn1nnc(-c2ccc(F)cc2)n1)c1cccc(F)c1 (stereo not drawn),-0.35,-1.2,-127,-9
c1csc(CCNc2ncnc3sc4c(c23)CCC4)c1,-4.5*,.,9,-4
Fc1ccc2nc(Nc3nc4c(F)cccc4s3)sc2c1,38*,.,-5,12
O=c1c2ccccc2nc(-c2cccc(Cl)c2)n1O,18*,.,-1,4
CCN(CC(=O)Nc1ccc(C(C)=O)cc1)CC(=O)Nc1cccc(OC)c1,-0.039,-0.7,-6,-7
O=C(/C=C/c1ccc(Cl)cc1)NC(=S)Nc1ccc(NC(=O)c2ccco2)cc1,0.68,0.79,7,-2
O=c1cc(-c2ccccc2Cl)oc2c(NS(=O)(=O)c3cc(Cl)cc(Cl)c3O)ccc(O)c12,20*,0.41,12,-1
CCN(CC)CCN1C(=O)c2oc3ccccc3c(=O)c2C1c1cccc(Br)c1 (stereo not drawn),24*,-0.86,4,-4
CC12CCC(C(=O)Nc3ccncc3)(CC1O)C2(C)C (stereo not drawn),0.69,-0.58,.,.
CC(C)CC(NC(=O)C(COC(C)(C)C)NC(=O)C(Cc1ccc(O)cc1)NC(=O)C(CO)NC(=O)C(Cc1c[nH]c2ccccc12)NC(=O)C(Cc1cnc[nH]1)NC(=O)C1CCC(=O)N1)C(=O)N[C@@H](CCCN=C(N)N)C(=O)N1CCCC1C(=O)NNC(N)=O (stereo partly drawn),.,.,0,.
COCc1cc(C)nc(OCC(=O)N/N=C/c2ccco2)c1C#N,0.66,-0.26,.,-1
SMILES,Cl transport mod,ROMK mod,Rad51 HR inh,PKD1 kinase inh
Cn1cccc1C(=O)NC(=O)COC(=O)c1cc(S(=O)(=O)N2CCCCC2)ccc1Cl,0.37,.,-25,91*
COC(=O)c1ccc(C(=O)N(CCN(C)C)c2nc3c(Cl)cccc3s2)cc1,-0.83,2.9e-05,3,-3
CCC(C)n1c(=S)[nH]c2c(sc3ccc([N+](=O)[O-])cc32)c1=O (stereo not drawn),53*,5.3*,-2,10
CC(C)(C)c1nnc2cccc(Cl)n12,0.42,0.23,14,-5
CCC1(c2ccc(F)cc2)NC(=O)N(CC(=O)Nc2ccc(C)c(S(=O)(=O)N3CCOCC3)c2)C1=O (stereo not drawn),-1.9,0.53,3,0
CCOC(=O)C1=C(c2ccccc2)N(C)C(=O)NC1c1ccc(OC(F)F)c(OC)c1 (stereo not drawn),-0.49,-4.6*,.,-10
CCc1ccc(Nc2nc3ccccc3c(=O)s2)cc1,7.5*,0.071,-4,-9
O=C(c1cccc(S(=O)(=O)N2CCCC2)c1)c1nnc(-c2ccncc2)o1,0.064,.,3,-10
CCCCn1c(-c2csc3c2CCC(C)C3)n[nH]c1=S (stereo not drawn),22*,.,0,0
Cc1c(C#N)c(N)nc(Cl)c1C#N,.,0.29,4,115*
CCn1c(SCC(=O)NC(=O)NCc2ccco2)nc2sc(C)c(C)c2c1=O,16*,0.76,.,-9
CN1CCN(c2ccccc2NC(=O)c2ccc(Br)o2)CC1,0.085,0.74,.,41
CCCCn1c(SC(C)C(N)=O)nc2cc(C(=O)OC)ccc2c1=O (stereo not drawn),9.8*,.,-2,10
Oc1oc(-c2cccc3ccccc23)nc1/C=N/c1nccs1,24*,.,-44,-3
Cc1cccc(C(=O)NC(CC(=O)O)c2ccc(OC3CCCC3)cc2)c1[N+](=O)[O-] (stereo not drawn),0.0027,0.04,44*,3
O=C(NC(=S)NCCC1=CCCCC1)c1cncc(Br)c1,15*,.,9,-3
O=C(c1ccccc1)N(Cc1ccc2c(c1)OCO2)Cc1nc2ccccc2c(=O)[nH]1,0.46,3.2*,-4,-3
O=C(Nc1ccc2ccccc2n1)Nc1cccs1,-2,0.03,9,.
S=c1[nH]c(-c2ccc(Cl)cc2)cs1,55*,17*,2,6
CCOC(=O)C1(C(=O)OCC)CC1c1ccccc1 (stereo not drawn),0.12,.,58*,5
Fc1cccc2sc(Nc3nc4ccccc4s3)nc12,12*,0.25,4,-9
O=C(O)Cc1cn(Cc2ccc(F)cc2)c2ccccc12,-1.8,0.024,3,-3
CCN(CC)S(=O)(=O)c1ccc(Cl)c(NC(=O)COc2ccc(OC)cc2)c1,-0.032,0.017,0,2
CCOC(=O)C(=NCCOC)NNc1cc(Cl)ccc1Cl,1.3,-0.43,.,-13
Cc1cc(C(=O)NCc2ccc(S(N)(=O)=O)cc2)ccc1[N+](=O)[O-],-0.0054,-0.16,7,-10
SMILES,Cl transport mod,ROMK mod,Rad51 HR inh,PKD1 kinase inh
Cc1ccc(N/C(N)=N/c2nc(C)cc(C)n2)cc1,0.77,-0.083,21,-4
O=C1c2ccccc2-c2onc3ccc(NCCCn4ccnc4)c1c23,-1,-1.1,-4,94*
CC1(C)CC(NC(=O)C(Cl)(Cl)Cl)CC(C)(C)N1,0.56,1.3,.,-1
Cc1ccc(C(=O)NC(=S)Nc2cccc3nsnc23)cc1,0.86,0.17,-2,0
O=C(NNC(=O)c1cccc2ccccc12)c1ccc2c(c1)OCO2,0.04,.,9,.
O=C(/C=C/c1ccc(N2CCC(c3ccccc3)=N2)cc1)c1ccccc1,0.031,-4.4*,i,-10
N#CC1=C(N)SC(N)=C(C#N)C1CCc1ccccc1,-3.1*,.,-123,6
